Screening results: PubChem BioAssay, several laboratories
Only some compounds are listed: those with a hit (about 2.8% of all), similar ones and a draw of the others.
BB579 growth dn – yeast BB579 growth reduction in restrictive medium; inhibition, % at 10 µM; AID 804; hit rate 0.51% among 140,000; S. cerevisiae BB579 growth, OD615, 48 h;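 active means inhibition above a set limit, 3 SD over the mean compound inhibition, cut at about 44% in these data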
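System: Saccharomyces cerevisiae DeaD strain BB579, replicative lifespan model yeast. Buffer or medium: restrictive glucose-based CSMM-D medium. Doses: one dose, 10 µM compound with 0.25% DMSO. Timing: 4 h preincubation and 48 h exposure at 30 °C. Detection: turbidity as optical density at 615 nm. Benchmarks: amphotericin B 10 µg/mL, positive.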
Yeast life ext – yeast lifespan extension | hit rate 0.68% among 130,000 | S. cerevisiae growth with nicotinamide, OD615; deaD strain in restrictive glucose medium | inhibition of the nicotinamide effect, % at 10 µM;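 active means inhibition above a set limit, placed 3 SD over the median of all compounds, cut at about 26% in these data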;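 further: 0% = nicotinamide-treated wells and 100% = cells grown without nicotinamide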
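Material: Modified budding yeast, DeaD strain | Medium: Restrictive glucose medium | Probe or stimulus: 1.5 mM nicotinamide | Dosing: Single dose 10 µM compound, 0.25% DMSO | Times: 48 h at 30 °C | Technique: OD615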
TNAP inh no acc – blocks human TNAP activity with no phosphate acceptor present; P05186; purified TNAP, CDP-star luminescence, 30 min; inhibition, % at 20 µM; hit rate 0.26% among 200,000; AID 1012;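 active means tissue-nonspecific alkaline phosphatase inhibition above about 50% at 20 µM in the single-dose screen, limit read from the data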;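 further: 0% = DMSO negative control and 100% = EDTA positive control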
Target sequence (P05186 whole entry, looked up): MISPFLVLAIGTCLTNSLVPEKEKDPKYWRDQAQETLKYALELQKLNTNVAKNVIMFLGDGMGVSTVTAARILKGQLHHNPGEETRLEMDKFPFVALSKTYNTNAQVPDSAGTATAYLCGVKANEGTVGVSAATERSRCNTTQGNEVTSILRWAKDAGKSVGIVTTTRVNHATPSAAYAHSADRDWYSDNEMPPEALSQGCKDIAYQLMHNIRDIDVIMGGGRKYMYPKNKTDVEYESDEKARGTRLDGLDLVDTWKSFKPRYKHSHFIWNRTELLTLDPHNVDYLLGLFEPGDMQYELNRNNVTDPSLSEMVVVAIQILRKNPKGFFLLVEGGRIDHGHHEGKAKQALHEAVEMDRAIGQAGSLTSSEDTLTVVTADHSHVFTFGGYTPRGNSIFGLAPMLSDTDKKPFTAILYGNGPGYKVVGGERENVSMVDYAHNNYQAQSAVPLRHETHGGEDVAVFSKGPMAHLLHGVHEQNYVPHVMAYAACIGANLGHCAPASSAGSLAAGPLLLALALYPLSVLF
TNAP act hiacc – TNAP (human) activation, high acceptor. purified TNAP, CDP-star luminescence, 1 M DEA, 30 min; active compounds read high; 0 = EDTA background, 1 = DMSO-only activity. AID 1136. activation factor at 20 µM. 200,000 tested, under 10 active;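 active means activation factor at least 2 at 20 µM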
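Control set: EDTA negative control, DMSO positive control / Assay system: human TNAP / Quantity: TNAP 1/800 final / Evaluation: TNAP activation factor scaled between EDTA and DMSO control wells / Measured by: luminescent substrate turnover signal / Compound dosing: one dose, 20 µM / Times: 30 min enzyme reaction at room temperature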
RAM network inh – yeast RAM network inhibition; S. cerevisiae dse1pr::URA3 reporter, 5-FOA growth OD615, 2 d; analog-sensitive cbk1-as2 kinase mutant strain; inhibition, % at 50 µM; hit rate 1.8% among 190,000; AID 868;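 active means inhibition above a set limit, 3 SD over mean compound inhibition, cut at about 8.4% in these data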;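 further: 0% = DMSO-only wells with no growth and 100% = 10 µM 1-NA-PP1 full growth; inhibition rescues growth on 5-FOA so higher OD means more RAM inhibition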
TNAP inh hi DEA – inhibitors of human TNAP at high phosphate acceptor concentration; P05186; purified TNAP, CDP-star luminescence, 1 M DEA; inhibition, % at 20 µM; hit rate 0.03% among 200,000;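 active means over 50% inhibition of tissue-nonspecific alkaline phosphatase at 20 µM in the single-dose screen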;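 further: plate controls were DMSO wells for no effect and EDTA-quenched wells as full inhibition for full effect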
RAM 5-FOA – RAM network inhibition, efflux-deficient strain; 1,200 tested, under 10 active; AID 1305; S. cerevisiae efflux-deficient reporter strain, 5-FOA growth OD615, 2 days; max inhibition, %; shares compounds with RAM network inh; call rule not given here;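 further: plate controls were vehicle for no effect and reference inhibitor for full effect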
An asterisk follows results filed as active; nt = no result given.

SMILES | BB579 growth dn | Yeast life ext | TNAP inh no acc | TNAP act hiacc | RAM network inh | TNAP inh hi DEA | RAM 5-FOA
COc1ccc(N2C(=O)NC(=O)/C(=C\c3ccc([N+](=O)[O-])s3)C2=O)cc1 | nt | nt | 0.6 | 0.9 | -0.8 | 13.1 | nt
CN1C(=O)/C(=C/c2cccn2-c2ccc3ccccc3c2)C(=O)NC1=S | -10.2 | 48.6* | 19.3 | 1 | 15.1* | 1.9 | 4.0
CCCC12CN3CCN(CC(C3)/C1=N\NC(=O)c1ccncc1)C2 | nt | nt | 6.5 | 1 | 3.2 | -2.0 | nt
Cc1ccc(NP(=O)(Oc2ccccc2F)Oc2ccccc2F)cc1C | -36.1 | 14.1 | -7.9 | 1 | 16.7* | -0.1 | 1.6
CP(=O)(Nc1ccccc1)C(Cl)(Cl)Cl (stereo not given) | nt | nt | -12.0 | 1 | -0.1 | -2.6 | nt
Cc1c(N=Nc2c(O)[nH]c(=S)[nH]c2=O)c(=O)n(-c2ccccc2)n1C | -4.5 | -3.4 | 2.4 | 0.9 | 0.5 | 14.0 | nt
COc1ccccc1OP(=O)(Nc1cccnc1)Oc1ccccc1OC | 8.7 | -1.4 | 12.4 | 1 | 1.7 | 1.7 | nt
Cc1ccnc(-n2c(C)cc(C=C3C(=O)N(C)C(=S)N(C)C3=O)c2C)c1 | -28.5 | 29.6* | 6.2 | 1 | 1.1 | 1.2 | nt
Cc1nn(Cc2ccccc2)c(C)c1C(=O)OCC(=O)Nc1cc(S(C)(=O)=O)ccc1Cl | nt | nt | -13.4 | 1 | 3.7 | -2.1 | nt
c1ccc(P(c2ccccn2)c2ccccn2)cc1 | nt | nt | 5.4 | 1 | 1.1 | 0.1 | nt
O=P(Nc1ccccc1)(Nc1ccccc1)Oc1ccc(Cl)cc1 | 6.5 | -4.3 | -13.4 | 1.1 | 5.3 | -6.8 | nt
CCCCc1ccc2[nH]cc(CCN)c2c1 | -43.5 | -2.3 | -6.3 | 1 | 2.8 | -3.1 | nt
COc1cccc(NP(=O)(Oc2ccc(Cl)cc2)Oc2ccc(Cl)cc2)c1 | -28.9 | 4.5 | 5.4 | 1 | 15.3* | -2.5 | 5.1
Cc1nn(Cc2ccccc2)c(Cl)c1C(=O)OCC(=O)N1CCCC1 | nt | nt | -12.0 | 1 | 0.0 | -2.1 | nt
O=C(O)c1cccc2c1NC(C(=O)O)C1CC(Sc3ccccc3[N+](=O)[O-])C(Cl)C21 (stereo not given) | -17.6 | -0.5 | 6.0 | 0.6 | 15.2* | 44.0 | 6.8
Cc1ccc(Cn2cc(C=O)c(-c3ccc(C)cc3)n2)cc1 | -17.8 | 1.0 | -5.0 | 1 | 15.6* | -3.8 | 1.0
Cc1cccc(CN2CCCC(C(=O)c3ccc4c(c3)OCO4)C2)n1 (stereo not given) | nt | nt | -4.1 | 1 | 0.9 | -1.7 | nt
Cc1cccc(NP(=O)(Oc2ccccc2F)Oc2ccccc2F)c1 | -43.4 | 10.2 | -12.1 | 1 | 16.2* | -3.1 | 1.7
C=CCSC1=N/C(=C\c2cc(OC)c3c(c2)OCO3)C(=O)S1 | -35.1 | -2.6 | 3.3 | 1 | 12.5* | 0.0 | 3.4
CCOc1ccc2nc(N=Nc3c(O)[nH]c(=S)[nH]c3=O)sc2c1 | nt | nt | 36.4 | 0.5 | 12.1* | 52.7* | 6.5
COc1ccc(N2C(=O)/C(=C/C=C/c3ccccc3[N+](=O)[O-])C(=O)NC2=S)cc1 | nt | nt | 6.2 | 1 | 16.6* | -1.3 | 2.4
FC(F)(F)c1nc(N2CCN(c3ccccc3)CC2)nc2c1CCCCC2 | -53.2 | -6.8 | -8.4 | 1.1 | 13.8* | -5.8 | 3.9
O=C1NC(=S)NC(=O)C1=Cc1cccn1-c1ccc(O)cc1 | nt | nt | 42.9 | 0.8 | 7.7 | 21.8 | nt
